Data published in ChEMBL document CHEMBL1121637, “Tumor inhibitory triazenes. 2. Variation of antitumor activity within an homologous series” (J Med Chem, 1980).

What was measured:
[1] = Solubility in sorensen's phosphate buffer at pH 7.4 and 25 degrees Centigrade.
Mus musculus [2] = organism: Mus musculus; assay: Minimum dose that causes 50% increase in life span in TLX/5 lymphoma bearing animal; format: functional
Procedure, shortened: (§1)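 Female CBA/LAC mice with subcutaneously transplanted TLX/5 lymphoma. Drug given i.p. in saline (about pH 7.5) once daily for 5 consecutive days, starting 3 days after transplant. Doses ran 12.5–400 mg/kg, with lower doses made by serial dilution. Five mice per dose; survival time compared with 10 untreated controls. ILS ≥20% counted significant. Minimum dose for 50% ILS expressed in mol/kg.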

Mus musculus [3] = assay: Percent increase in life span of TLX/5 lymphoma bearing mice at dose of 100 mg/kg; format: functional; procedure, shortened: as §1
Mus musculus [4] = assay: Percent increase in life span of TLX/5 lymphoma bearing mice at dose of 12.5 mg/kg; format: functional; procedure, shortened: as §1
Mus musculus [5] = assay: Percent increase in life span of TLX/5 lymphoma bearing mice at dose of 200 mg/kg; format: functional; procedure, shortened: as §1
Mus musculus [6] = assay: Percent increase in life span of TLX/5 lymphoma bearing mice at dose of 25 mg/kg; format: functional
Mus musculus [7] = assay: Percent increase in life span of TLX/5 lymphoma bearing mice at dose of 50 mg/kg; format: functional; procedure, shortened: as §1
[8] = Partition coefficient was determined in octanol-saturated sorenson's pH 7.4 phosphate buffer and buffer-saturated octanol.; format: physicochemical; settings: octanol/Sorensen's phosphate buffer
Procedure, shortened: (§2)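 Compound shaken 1 h at room temperature in 0.1 M Sorenson's phosphate buffer pre-saturated with octanol, filtered. A known volume was then shaken 1 h with a known volume of buffer-saturated octanol. Aqueous phase and initial filtrate diluted in ethanol, filtered, absorbance read at λmax. P = (aqueous vol × absorbance drop)/(final aqueous absorbance × octanol vol). Mean of at least two determinations.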

Mus musculus [9] = assay: Percent increase in life span of TLX/5 lymphoma bearing mice at dose of 400 mg/kg; format: functional; procedure, shortened: as §1
Mus musculus [10] = assay: Percent increase in life span of TLX/5 lymphoma bearing mice at dose of 100 mg/kg when 10 % acetone/Oil is given as vehicle; format: functional
Mus musculus [11] = assay: Percent increase in life span of TLX/5 lymphoma bearing mice at dose of 12.5 mg/kg when 10 % acetone/Oil is given as vehicle; format: functional
Mus musculus [12] = assay: Percent increase in life span of TLX/5 lymphoma bearing mice at dose of 200 mg/kg when 10 % acetone/Oil is given as vehicle; format: functional
Mus musculus [13] = assay: Percent increase in life span of TLX/5 lymphoma bearing mice at dose of 25 mg/kg when 10 % acetone/Oil is given as vehicle; format: functional
Mus musculus [14] = assay: Percent increase in life span of TLX/5 lymphoma bearing mice at dose of 400 mg/kg when 10 % acetone/Oil is given as vehicle; format: functional
Mus musculus [15] = assay: Percent increase in life span of TLX/5 lymphoma bearing mice at dose of 50 mg/kg when 10 % acetone/Oil is given as vehicle; format: functional
[16] = Partition coefficient between octanol-saturated sorenson's pH 7.4 phosphate buffer and buffer-saturated octanol.; format: physicochemical; settings: octanol/Sorensen's phosphate buffer; procedure, shortened: as §2
Mus musculus [17] = organism: Mus musculus; assay: Minimum dose that causes 50% increase in life span in TLX/5 lymphoma bearing mice; format: functional; procedure, shortened: as §1
Mus musculus [18] = assay: Percent increase in life span of TLX/5 lymphoma bearing mice at dose of 100 mg/kg 200 mg/kg; format: functional; procedure, shortened: as §1

Structure (SMILES)	Solubility [1]	Dose (Mus musculus [2])	ILS at 100 mg/kg (Mus musculus [3])	ILS at 12.5 mg/kg (Mus musculus [4])	ILS at 200 mg/kg (Mus musculus [5])	ILS at 25 mg/kg (Mus musculus [6])	ILS at 50 mg/kg (Mus musculus [7])	logD [8]	ILS at 400 mg/kg (Mus musculus [9])	ILS at 100 mg/kg (Mus musculus [10])	ILS at 12.5 mg/kg (Mus musculus [11])	ILS at 200 mg/kg (Mus musculus [12])	ILS at 25 mg/kg (Mus musculus [13])	ILS at 400 mg/kg (Mus musculus [14])	ILS at 50 mg/kg (Mus musculus [15])	logD [16]	Dose (Mus musculus [17])	ILS at 200 mg/kg (Mus musculus [18])
CCC(C)CN(C)/N=N/c1ccc(C(=O)O)cc1 (centres undefined)	0.0162 M l-1	0.0002 mol/kg	62%	7%	60%	11%	52%	1.33	57%	–	–	–	–	–	–	–	–	–
CCCCCCCCCCCCN(C)/N=N/c1ccc(C(=O)O)cc1	4.13e-6 M l-1	–	–	–	–	–	–	–	–	–	–	–	–	–	–	–	–	–
CN(Cc1ccccc1)/N=N/c1ccc(C(=O)O)cc1	–	–	49%	6%	-59%	6%	7%	–	-61%	–	–	–	–	–	–	–	–	–
CCCCN(C)/N=N/c1ccc(C(=O)O)cc1	0.0155 M l-1	5.3e-05 mol/kg	47%	69%	20%	82%	86%	0.97	-31%	–	–	–	–	–	–	–	–	–
CN(C)/N=N/c1ccc(C(=O)O)cc1	–	6.2e-05 mol/kg	34%	40%	0%	72%	83%	-0.44	-34%	49%	19%	-4%	51%	-36%	70%	–	–	–
C#CCN(C)/N=N/c1ccc(C(=O)O)cc1	–	0.00015 mol/kg	70%	0%	40%	36%	76%	0	-18%	–	–	–	–	–	–	–	–	–
C=CCN(C)/N=N/c1ccc(C(=O)O)cc1	–	0.00017 mol/kg	76%	1%	56%	11%	96%	0.32	-25%	–	–	–	–	–	–	–	–	–
CCCCCCN(C)/N=N/c1ccc(C(=O)O)cc1	0.00298 M l-1	3e-05 mol/kg	73%	0%	-8%	0%	18%	1.95	-53%	–	–	–	–	–	–	–	–	–
CCCCCCCCN(C)/N=N/c1ccc(C(=O)O)cc1	0.000171 M l-1	–	–	–	–	–	–	2.77	–	–	–	–	–	–	–	–	–	–
CCCCCCCN(C)/N=N/c1ccc(C(=O)O)cc1	0.00041 M l-1	–	9%	3%	-19%	1%	5%	2.58	-48%	–	–	–	–	–	–	–	–	–
CCN(C)/N=N/c1ccc(C(=O)O)cc1	–	–	67%	44%	–	79%	79%	–	-21%	–	–	–	–	–	–	0.04	7e-05 mol/kg	27%
CCCCCN(C)/N=N/c1ccc(C(=O)O)cc1	0.00428 M l-1	7.1e-05 mol/kg	61%	10%	-61%	108%	75%	1.49	-61%	–	–	–	–	–	–	–	–	–
CCCN(C)/N=N/c1ccc(C(=O)O)cc1	0.0368 M l-1	9.4e-05 mol/kg	69%	13%	57%	69%	69%	0.46	-3%	–	–	–	–	–	–	–	–	–
CC(C)N(C)/N=N/c1ccc(C(=O)O)cc1	–	7e-05 mol/kg	60%	37%	45%	90%	64%	0.34	35%	–	–	–	–	–	–	–	–	–
CN(C)/N=N/c1[nH]cnc1C(N)=O [DACARBAZINE]	–	–	55%	55%	61%	55%	59%	–	-11%	–	–	–	–	–	–	–	–	–
